Laboratory results published in PMC4969713 (Journal of Alzheimer's Disease, 2016).
Entries after “also recorded” stand apart in the source; their conditions may differ. Counter-ions that a name gives are not always drawn.

What was measured:
5-HT7 receptor [1] = molecular target: T1, 5-HT7 receptor (Homo sapiens, UniProt P34969); assay: Radioligand binding competition, 5-HT7
histamine H3 receptor = histamine H3 receptor (Homo sapiens, UniProt Q9Y5N1); assay: Radioligand binding competition, histamine H3
histamine H3 receptor, sequence (Q9Y5N1 whole entry, species assumed): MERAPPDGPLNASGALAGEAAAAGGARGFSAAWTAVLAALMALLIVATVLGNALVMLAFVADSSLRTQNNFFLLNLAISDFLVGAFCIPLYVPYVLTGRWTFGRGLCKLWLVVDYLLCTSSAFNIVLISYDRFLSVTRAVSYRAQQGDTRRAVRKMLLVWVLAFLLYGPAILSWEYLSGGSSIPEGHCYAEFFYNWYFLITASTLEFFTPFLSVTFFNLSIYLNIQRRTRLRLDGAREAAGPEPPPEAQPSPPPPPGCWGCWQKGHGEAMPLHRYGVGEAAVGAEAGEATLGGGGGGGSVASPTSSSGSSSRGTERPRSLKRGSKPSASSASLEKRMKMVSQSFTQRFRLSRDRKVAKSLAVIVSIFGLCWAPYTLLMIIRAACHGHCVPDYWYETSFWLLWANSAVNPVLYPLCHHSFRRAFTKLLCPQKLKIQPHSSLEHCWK

Adrenergic α1D = Adrenergic α1D (Homo sapiens, UniProt P25100); assay: Radioligand competition, adrenergic α1D; assay type: binding
Adrenergic α1D, sequence (P25100 whole entry): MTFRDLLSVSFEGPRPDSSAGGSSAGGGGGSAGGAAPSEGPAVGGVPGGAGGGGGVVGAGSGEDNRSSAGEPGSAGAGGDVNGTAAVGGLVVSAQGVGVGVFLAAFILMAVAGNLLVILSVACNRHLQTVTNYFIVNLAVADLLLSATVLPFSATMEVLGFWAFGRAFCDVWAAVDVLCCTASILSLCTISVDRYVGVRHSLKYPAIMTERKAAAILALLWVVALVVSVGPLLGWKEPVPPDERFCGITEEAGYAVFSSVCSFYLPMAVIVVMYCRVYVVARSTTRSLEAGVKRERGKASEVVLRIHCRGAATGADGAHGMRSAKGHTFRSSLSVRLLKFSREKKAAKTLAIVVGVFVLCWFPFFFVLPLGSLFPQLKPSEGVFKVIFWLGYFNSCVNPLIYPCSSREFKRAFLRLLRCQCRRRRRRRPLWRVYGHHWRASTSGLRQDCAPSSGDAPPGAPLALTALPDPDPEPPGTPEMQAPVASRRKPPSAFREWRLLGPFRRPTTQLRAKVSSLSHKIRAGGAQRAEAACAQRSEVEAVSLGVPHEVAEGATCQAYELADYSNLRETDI

5-HT2B receptor = 5-HT2B receptor (Rattus norvegicus, UniProt P30994); assay: Rat stomach fundus contraction assay
5-HT2B receptor, sequence (P30994 whole entry): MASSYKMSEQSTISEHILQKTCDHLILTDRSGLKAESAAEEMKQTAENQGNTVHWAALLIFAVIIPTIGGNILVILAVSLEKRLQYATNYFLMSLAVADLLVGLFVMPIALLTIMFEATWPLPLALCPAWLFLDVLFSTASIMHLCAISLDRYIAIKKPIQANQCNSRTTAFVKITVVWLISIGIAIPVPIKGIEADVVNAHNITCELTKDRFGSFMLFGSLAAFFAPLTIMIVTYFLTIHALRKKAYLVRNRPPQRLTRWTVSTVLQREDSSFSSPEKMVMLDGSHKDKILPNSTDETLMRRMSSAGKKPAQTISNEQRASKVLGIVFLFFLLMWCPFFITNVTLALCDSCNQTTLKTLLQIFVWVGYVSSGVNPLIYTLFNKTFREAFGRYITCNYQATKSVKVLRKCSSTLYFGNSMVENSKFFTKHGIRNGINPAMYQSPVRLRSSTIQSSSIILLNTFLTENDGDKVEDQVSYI

CYP2D6 = CYP2D6 (Homo sapiens, UniProt P10635); assay: Metabolism by recombinant CYP2D6; assay type: in vitro ADME
CYP2D6, sequence (P10635 whole entry): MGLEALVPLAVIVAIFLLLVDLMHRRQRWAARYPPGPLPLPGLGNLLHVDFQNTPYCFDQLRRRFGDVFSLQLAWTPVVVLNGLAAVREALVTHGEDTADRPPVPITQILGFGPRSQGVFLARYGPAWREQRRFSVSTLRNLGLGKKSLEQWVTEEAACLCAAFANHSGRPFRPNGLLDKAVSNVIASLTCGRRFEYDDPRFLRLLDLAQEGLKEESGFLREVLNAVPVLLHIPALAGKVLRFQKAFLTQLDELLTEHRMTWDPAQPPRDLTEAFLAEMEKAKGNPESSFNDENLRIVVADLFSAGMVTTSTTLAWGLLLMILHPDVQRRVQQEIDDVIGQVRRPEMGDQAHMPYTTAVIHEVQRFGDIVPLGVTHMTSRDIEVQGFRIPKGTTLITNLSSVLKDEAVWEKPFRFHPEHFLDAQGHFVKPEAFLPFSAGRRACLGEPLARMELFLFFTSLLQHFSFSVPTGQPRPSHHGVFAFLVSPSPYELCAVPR

[2] = Biodistribution of [3H]AVN-101 in rat organs; assay type: in vivo, Wistar rats; settings: for concentration in Blood / concentration in Brain / concentration in Heart / concentration in Kidneys / concentration in Liver / concentration in Lungs / concentration in Spleen: [3H] label; for accumulation in brain higher than in blood: 4 h
Pharmacokinetics in dogs = assay type: in vivo, dogs (Beagle); settings: for Cmax / Tmax / half-life / AUC: Beagle, dog, blood
[3] = Pharmacokinetics in Rhesus monkeys; assay type: in vivo; settings: for AUC / Cmax / k el / half-life: rhesus monkey, in vivo; for k el: Kel
male BALB/c mice [4] = assay: Elevated Plus-Maze; assay type: in vivo; settings: IP; Buspirone 5 mg/kg; M2 0.05, 0.5, 1.0, 5.0 mg/kg
Outline: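 Elevated plus-maze in mice. Read-outs were open/closed arm time ratio, open/closed visit ratio, defecations and total visits. Each treated group was compared with the placebo group by Student t-test.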

BALB/c mice [5] = assay: Open Field test; assay type: in vivo; settings: IP; Lorazepam 0.05 mg/kg, AVN-101 0.2 mg/kg
Outline: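 Male BALB/c mice received lorazepam 30 min or test compound 5 min before testing; controls received saline, with at least 8 per group. Time in the central zone was recorded during a 10-min exploration. Comparison with the control group used ANOVA with Fisher LSD.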

Sprague Dawley rats = assay: Passive avoidance, scopolamine-induced amnesia, rats; assay type: in vivo; settings: 0.05 mg/kg IP
BALB/c mice [6] = assay: Morris water maze, scopolamine-induced amnesia; assay type: in vivo; settings: IP; AVN-101 0.2 mg/kg; Tacrine 3 mg/kg; donepezil 1 mg/kg; scopolamine 1.5 mg/kg
Outline: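 Scopolamine-induced amnesia model in male BALB/c mice. Read-out was time spent in the quadrant where the escape platform had been during the two preceding training days, reported as mean ± SE.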

male BALB/c mice [7] = assay: Novel object recognition, scopolamine-induced; assay type: in vivo; settings: 1.0 mg/kg scopolamine; memantine 10 mg/kg; SB-742457 0.2 or 1.0 mg/kg
Outline: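 All drugs were dissolved in saline and given IP; control animals received saline vehicle. Each group had at least 8 male BALB/c mice. Read-out was novel object recognition index, reported as mean ± SE.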

Wistar rats = assay: 30 days toxicity, rats; assay type: in vivo; settings: 0.5, 5 and 25 mg/kg PO daily
Outline: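 Wistar rats were randomised to vehicle, 0.5, 5 or 25 mg/kg, with 10 males and 10 females per group. Read-outs were body weight, plasma biochemistry markers, and macro- and microscopic observations.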

laboratory rabbits = assay: 30 days toxicity, rabbits; assay type: in vivo; settings: 4 mg/kg PO daily
[8] = Dialysis of diluted rat plasma against rat brain homogenate; assay type: in vitro ADME; settings: 1μM AVN-101 in 20% plasma vs brain homogenate
Outline: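 A 48-well semi-permeable-membrane dialysis plate was used. Donor chamber held 20% rat plasma diluted in PBS with 1 μM test compound; acceptor chamber held rat brain homogenate. Both chambers were sampled at several time points, and samples were matrix-equilibrated by cross-adding the opposite matrix. Membrane-permeability controls used 20% plasma in both chambers or PBS in both chambers.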

5-HT7 receptor [9] = molecular target: T1, 5-HT7 receptor; settings: Table 2; cited from earlier work
hERG potassium channel = hERG potassium channel (Homo sapiens, UniProt Q12809); assay: hERG single cell patch clamp in HEK cells
hERG potassium channel, sequence (Q12809 whole entry): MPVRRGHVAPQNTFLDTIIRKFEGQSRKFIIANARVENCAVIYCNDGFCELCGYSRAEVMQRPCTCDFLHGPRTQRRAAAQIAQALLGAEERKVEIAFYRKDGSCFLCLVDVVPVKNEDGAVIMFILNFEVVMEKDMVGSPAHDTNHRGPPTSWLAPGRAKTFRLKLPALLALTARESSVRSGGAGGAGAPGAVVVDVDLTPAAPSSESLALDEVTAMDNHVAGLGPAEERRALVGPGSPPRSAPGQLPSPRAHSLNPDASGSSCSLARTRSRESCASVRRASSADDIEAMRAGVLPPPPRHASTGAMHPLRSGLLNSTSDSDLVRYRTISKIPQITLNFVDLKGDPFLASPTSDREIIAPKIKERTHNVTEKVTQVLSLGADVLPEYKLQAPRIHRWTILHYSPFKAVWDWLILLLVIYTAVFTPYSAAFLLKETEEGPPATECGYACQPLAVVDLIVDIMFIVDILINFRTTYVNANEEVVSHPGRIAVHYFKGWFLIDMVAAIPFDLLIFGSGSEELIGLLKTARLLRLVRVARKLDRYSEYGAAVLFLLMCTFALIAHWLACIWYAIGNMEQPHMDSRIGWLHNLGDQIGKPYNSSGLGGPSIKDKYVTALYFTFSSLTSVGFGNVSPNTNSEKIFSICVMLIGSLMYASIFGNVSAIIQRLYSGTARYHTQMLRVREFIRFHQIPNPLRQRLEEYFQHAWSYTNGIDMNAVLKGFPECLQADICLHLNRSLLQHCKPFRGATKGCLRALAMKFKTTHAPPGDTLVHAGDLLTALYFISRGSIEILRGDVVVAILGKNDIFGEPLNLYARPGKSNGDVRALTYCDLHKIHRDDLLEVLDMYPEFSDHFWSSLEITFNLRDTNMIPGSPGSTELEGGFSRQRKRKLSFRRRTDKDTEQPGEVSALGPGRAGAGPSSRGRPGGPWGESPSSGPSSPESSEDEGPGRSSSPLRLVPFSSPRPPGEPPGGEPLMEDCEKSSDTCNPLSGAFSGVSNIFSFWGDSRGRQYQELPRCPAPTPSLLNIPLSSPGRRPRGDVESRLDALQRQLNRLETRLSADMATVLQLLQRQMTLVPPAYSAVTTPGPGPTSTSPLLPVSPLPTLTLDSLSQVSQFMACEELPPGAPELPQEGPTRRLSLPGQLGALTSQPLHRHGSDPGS

[10] = iv, 2 mg/kg, monkey 34887, IV 2 mg/kg
[11] = iv, 2 mg/kg, monkey 35188, IV 2 mg/kg
[12] = po, 10 mg/kg, Mean, PO 10 mg/kg
[13] = po, 10 mg/kg, monkey 34920, PO 10 mg/kg
[14] = po, 10 mg/kg, monkey 35189, PO 10 mg/kg

T1 sequence (P34969 whole entry): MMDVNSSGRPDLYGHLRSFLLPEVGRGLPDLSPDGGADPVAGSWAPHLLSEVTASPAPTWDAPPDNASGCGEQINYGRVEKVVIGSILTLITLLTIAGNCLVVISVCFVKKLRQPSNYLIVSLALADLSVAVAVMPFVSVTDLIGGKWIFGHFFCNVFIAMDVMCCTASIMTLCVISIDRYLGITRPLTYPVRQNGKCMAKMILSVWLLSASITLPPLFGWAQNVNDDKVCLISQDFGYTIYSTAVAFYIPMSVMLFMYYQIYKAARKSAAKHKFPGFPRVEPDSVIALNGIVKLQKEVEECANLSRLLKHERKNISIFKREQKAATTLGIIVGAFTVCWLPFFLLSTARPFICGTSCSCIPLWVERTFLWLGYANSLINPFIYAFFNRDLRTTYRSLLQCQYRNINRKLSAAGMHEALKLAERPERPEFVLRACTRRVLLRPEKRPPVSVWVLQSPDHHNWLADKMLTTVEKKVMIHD

Cc1ccc2c(c1)c1c(n2CCc2ccccc2)CCN(C)C1 [AVN-101, 2,8-dimethyl-5-penethyl-2,3,4,5-tetra-hydro-1h-pyrido[[4,3-B]]indole hydrochloride]
IC50 (5-HT7 receptor [1]): 0.28 nM
affinity higher than SB-742457 (5-HT7 receptor [1]): ~4 orders of magnitude
binding (histamine H3 receptor): totally inactive; also recorded: does not bind
Ki (Adrenergic α1D): 30.2 nM
blockade of α methyl-serotonin-induced fundus contraction (5-HT2B receptor): effectively blocking
agonistic activity (fundus contraction) (5-HT2B receptor; AVN-101 alone): lacked intrinsic agonistic activity
remaining at 0.5 h, 2 µM (CYP2D6): 0%
concentration in Blood ([2]; 4 h after IV 5 mg/kg): 360 ± 10 ng/mL
concentration in Brain ([2]; 4 h after IV 5 mg/kg): 9440 ± 360 ng/mL
concentration in Heart ([2]; 4 h after IV 5 mg/kg): 9240 ± 230 ng/mL
concentration in Kidneys ([2]; 4 h after IV 5 mg/kg): 6500 ± 200 ng/mL
concentration in Liver ([2]; 4 h after IV 5 mg/kg): 5300 ± 160 ng/mL
concentration in Lungs ([2]; 4 h after IV 5 mg/kg): 8960 ± 110 ng/mL
concentration in Spleen ([2]; 4 h after IV 5 mg/kg): 5940 ± 150 ng/mL
concentration in Blood ([2]; 4 h after PO 10 mg/kg): 460 ± 10 ng/mL
concentration in Brain ([2]; 4 h after PO 10 mg/kg): 6240 ± 240 ng/mL
concentration in Heart ([2]; 4 h after PO 10 mg/kg): 3280 ± 150 ng/mL
concentration in Kidneys ([2]; 4 h after PO 10 mg/kg): 4700 ± 220 ng/mL
concentration in Liver ([2]; 4 h after PO 10 mg/kg): 3780 ± 130 ng/mL
concentration in Lungs ([2]; 4 h after PO 10 mg/kg): 3200 ± 230 ng/mL
concentration in Spleen ([2]; 4 h after PO 10 mg/kg): 3740 ± 150 ng/mL
accumulation in brain higher than in blood ([2]; IV): 26 fold
accumulation in brain higher than in blood ([2]; PO): 13 fold
IV/PO, normalized, Kidneys ([2]; normalized by dose): 2.77
IV/PO, normalized, Spleen ([2]; normalized by dose): 3.18
Organ bioavailability, Blood ([2]; rat, in vivo): 63.9%
Organ bioavailability, Brain ([2]; rat, in vivo): 33.0%
Organ bioavailability, Heart ([2]; rat, in vivo): 17.7%
Organ bioavailability, Kidneys ([2]; rat, in vivo): 36.2%
Organ bioavailability, Liver ([2]; rat, in vivo): 35.6%
Organ bioavailability, Lungs ([2]; rat, in vivo): 17.9%
Organ bioavailability, Spleen ([2]; rat, in vivo): 31.5%
Fabs (Pharmacokinetics in dogs; AVN-101 PO 10 mg/kg vs IV 2 mg/kg): 4.6%
Cmax (Pharmacokinetics in dogs; iv, 1 mg/kg): 13.7 ng/mL
Tmax (Pharmacokinetics in dogs; iv, 1 mg/kg): 0.0167 h
half-life (Pharmacokinetics in dogs; iv, 1 mg/kg): 0.348 h
AUC (Pharmacokinetics in dogs; iv, 2 mg/kg): 498 ng·h/mL
Cmax (Pharmacokinetics in dogs; iv, 2 mg/kg): 3740 ng/mL
Tmax (Pharmacokinetics in dogs; iv, 2 mg/kg): 0.0167 h
half-life (Pharmacokinetics in dogs; iv, 2 mg/kg): 0.497 h
AUC (Pharmacokinetics in dogs; po, 5 mg/kg): 31.6 ng·h/mL
Cmax (Pharmacokinetics in dogs; po, 5 mg/kg): 9.1 ng/mL
Tmax (Pharmacokinetics in dogs; po, 5 mg/kg): 4 h
AUC (Pharmacokinetics in dogs; po, 10 mg/kg): 114 ng·h/mL
Cmax (Pharmacokinetics in dogs; po, 10 mg/kg): 23 ng/mL
Tmax (Pharmacokinetics in dogs; po, 10 mg/kg): 1 h
half-life (Pharmacokinetics in dogs; po, 10 mg/kg): 6.1 h
Fabs ([3]; PO 10 mg/kg vs IV 2 mg/kg, mean): 15.3%
AUC ([3]; iv, 2 mg/kg, AUC0 ⟶t, Mean, IV 2 mg/kg): 426 ng·h/mL
AUC ([3]; iv, 2 mg/kg, AUC0 ⟶t, monkey 34887, IV 2 mg/kg): 356 ng·h/mL
AUC ([3]; iv, 2 mg/kg, AUC0 ⟶t, monkey 35188, IV 2 mg/kg): 496 ng·h/mL
AUC ([3]; iv, 2 mg/kg, AUC0 ⟶∞, Mean, IV 2 mg/kg): 792 ng·h/mL
AUC ([3]; iv, 2 mg/kg, AUC0 ⟶∞, monkey 34887, IV 2 mg/kg): 388 ng·h/mL
AUC ([3]; iv, 2 mg/kg, AUC0 ⟶∞, monkey 35188, IV 2 mg/kg): 1200 ng·h/mL
Cmax ([3]; iv, 2 mg/kg, Mean, IV 2 mg/kg): 324 ng/mL
Cmax [3, 10]: 304 ng/mL
Cmax [3, 11]: 345 ng/mL
k el ([3]; iv, 2 mg/kg, Mean, IV 2 mg/kg): 0.000208 s⁻¹
k el [3, 10]: 0.000347 s⁻¹
k el [3, 11]: 7.17e-05 s⁻¹
half-life ([3]; iv, 2 mg/kg, T1/2, Mean, IV 2 mg/kg): 1.63 h
half-life ([3]; iv, 2 mg/kg, T1/2, monkey 34887, IV 2 mg/kg): 0.55 h
half-life ([3]; iv, 2 mg/kg, T1/2, monkey 35188, IV 2 mg/kg): 2.7 h
AUC ([3]; po, 10 mg/kg, AUC0 ⟶t, Mean, PO 10 mg/kg): 360 ng·h/mL
AUC ([3]; po, 10 mg/kg, AUC0 ⟶t, monkey 34920, PO 10 mg/kg): 321 ng·h/mL
AUC ([3]; po, 10 mg/kg, AUC0 ⟶t, monkey 35189, PO 10 mg/kg): 398 ng·h/mL
AUC ([3]; po, 10 mg/kg, AUC0 ⟶∞, Mean, PO 10 mg/kg): 606 ng·h/mL
AUC ([3]; po, 10 mg/kg, AUC0 ⟶∞, monkey 34920, PO 10 mg/kg): 637 ng·h/mL
AUC ([3]; po, 10 mg/kg, AUC0 ⟶∞, monkey 35189, PO 10 mg/kg): 575 ng·h/mL
Cmax [3, 12]: 66 ng/mL
Cmax [3, 13]: 53 ng/mL
Cmax [3, 14]: 79 ng/mL
k el [3, 12]: 3.67e-05 s⁻¹
k el [3, 13]: 2.67e-05 s⁻¹
k el [3, 14]: 4.5e-05 s⁻¹
half-life ([3]; po, 10 mg/kg, T1/2, Mean, PO 10 mg/kg): 5.77 h
half-life ([3]; po, 10 mg/kg, T1/2, monkey 34920, PO 10 mg/kg): 7.3 h
half-life ([3]; po, 10 mg/kg, T1/2, monkey 35189, PO 10 mg/kg): 4.25 h
anxiolytic effect (open/closed arm time and visits, defecations) (male BALB/c mice [4]): clear anxiolytic effects
time spent in the central area (BALB/c mice [5]): significant anxiolytic effect
reversal of pro-amnesic action of Scopolamine (Sprague Dawley rats): significantly reverse
effect on scopolamine-induced amnesia (time in platform quadrant) (BALB/c mice [6]): effectively reversed
effect on deficit in novel object recognition (male BALB/c mice [7]): partially reverse
signs of toxicity (Wistar rats): No signs of toxicity
body weight, plasma biochemistry markers, macro- and microscopic observations (laboratory rabbits): No changes
kidney finding, one of 3 males (laboratory rabbits): small infarctions in cortical substance of the kidneys
ovary finding, one of 3 females (laboratory rabbits): ovary hypo function
concentration in brain-containing chamber vs plasma chamber [8]: never exceeds that of the plasma chamber
Ki (5-HT7 receptor [9]): 0.153 nM
IC50 (hERG potassium channel): 580 nM
